The values below come from ChEMBL document CHEMBL1145359, “Synthesis and anticonvulsant activity of 4-(2-(2,6-dimethylphenylamino)-2-oxoethylamino)-N-(substituted)butanamides: a pharmacophoric hybrid approach” (Bioorg Med Chem Lett, 2007).

Data set [1] relates to Mus musculus. Nature of the data set: Anticonvulsant activity against subcutaneous picrotoxin-induced seizure in mouse at 100 mg/kg, ip after 0.5 hrs. Format: functional, organism-based. Details: dose 100 mg/kg. In outline: (§1)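 Mice given intraperitoneal doses of 30, 100 and 300 mg/kg, with a vehicle-only control, then challenged with subcutaneous picrotoxin. Protection assessed at 0.5 h and 4 h after dosing. Recorded value is the lowest dose protecting half or more of the animals; a dash means no activity at 300 mg/kg.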

In data set [2] the test system is Mus musculus. Nature of the data set: Acute neurotoxicity in mouse at 300 mg/kg, ip after 0.5 hrs by rotarod test. Format: toxicity, organism-based. Set-up: dose 300 mg/kg, route intraperitoneal. As to conditions: in vivo. The gist of the method: (§2)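 Mice dosed intraperitoneally at 30, 100 and 300 mg/kg; motor impairment scored at 0.5 h and 4 h after dosing. The value recorded is the minimum dose at which the effect appeared in half or more of the mice. A dash means no effect at the top dose of 300 mg/kg. A vehicle-treated control group was included.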
For orientation: Falling from the rotarod earlier than controls is read as motor impairment.

Data set [3] concerns Mus musculus. Nature of the data set: Anticonvulsant activity against maximal-electroshock-induced seizure in mouse at 300 mg/kg, ip after 0.5 hrs. Format: functional, organism-based. Set-up: dose 300 mg/kg. The gist of the method: (§3)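 Mice received the compound intraperitoneally at 30, 100 or 300 mg/kg and were challenged with maximal electroshock 0.5 h later, scoring prevention of seizure spread. The value recorded is the minimum dose protecting half or more of the mice. A dash means no activity up to 300 mg/kg. A vehicle-treated control group was included.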

The subject of data set [4] is Mus musculus. Nature of the data set: Anticonvulsant activity against subcutaneous pentylenetetrazole-induced seizure in mouse at 300 mg/kg, ip after 0.5 hrs. Format: functional, organism-based. Details: dose 300 mg/kg. In outline:
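Intraperitoneal dosing in mice at 30, 100 or 300 mg/kg, followed 0.5 h later by a subcutaneous pentylenetetrazole challenge, scoring protection against seizures (a seizure-threshold test). The value recorded is the minimum dose active in half or more of the mice. A dash means no activity at 300 mg/kg. A vehicle-treated control group was included.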

Data set [5] has as its system Mus musculus. Nature of the data set: Anticonvulsant activity against subcutaneous picrotoxin-induced seizure in mouse at 100 mg/kg, ip after 4 hrs. Format: functional, organism-based. Details: dose 100 mg/kg. The gist of the method:
as §1

Data set [6] has as its system Mus musculus. Nature of the data set: Acute neurotoxicity in mouse at 300 mg/kg, ip after 4 hrs by rotarod test. Conditions: in vivo. Details: dose 300 mg/kg, route intraperitoneal. Format: toxicity, organism-based. In outline: as §2
For data set [7], the system named is Mus musculus. Nature of the data set: Anticonvulsant activity against maximal-electroshock-induced seizure in mouse at 100 mg/kg, ip after 0.5 hrs. Format: functional, organism-based. Set-up: dose 100 mg/kg. In outline: as §3
For data set [8], the system named is Mus musculus. Nature of the data set: Anticonvulsant activity against subcutaneous picrotoxin-induced seizure in mouse at 300 mg/kg, ip after 4 hrs. Format: functional, organism-based. Details: dose 300 mg/kg. The gist of the method:
as §1

The subject of data set [9] is Mus musculus. Nature of the data set: Acute neurotoxicity in mouse at 100 mg/kg, ip after 0.5 hrs by rotarod test. Format: toxicity, organism-based. Set-up: dose 100 mg/kg, route intraperitoneal. Conditions: in vivo. In outline: as §2
Data set [10] has as its system Mus musculus. Nature of the data set: Anticonvulsant activity against maximal-electroshock-induced seizure in mouse at 30 mg/kg, ip after 0.5 hrs. Format: functional, organism-based. Details: dose 30 mg/kg. In outline: as §3
In data set [11] the test system is Mus musculus. Nature of the data set: Acute neurotoxicity in mouse at 100 mg/kg, ip after 4 hrs by rotarod test. Details: dose 100 mg/kg, route intraperitoneal. Format: toxicity, organism-based. Conditions: in vivo. The gist of the method: as §2
Data set [12] relates to Mus musculus. Nature of the data set: Anticonvulsant activity against subcutaneous picrotoxin-induced seizure in mouse at 30 mg/kg, ip after 0.5 hrs. Format: functional, organism-based. Details: dose 30 mg/kg. In outline:
as §1

Data set [13] has as its system Mus musculus. Nature of the data set: Anticonvulsant activity against subcutaneous pentylenetetrazole-induced seizure in mouse at 30 mg/kg, ip after 0.5 hrs. Format: functional, organism-based. Details: dose 30 mg/kg. In outline:
(§4)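 Mice dosed intraperitoneally at 30, 100 and 300 mg/kg, with a vehicle-treated control, then challenged with subcutaneous pentylenetetrazole to detect elevation of seizure threshold. Read 0.5 h after dosing.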

Data set [14] relates to Mus musculus. Nature of the data set: Anticonvulsant activity against subcutaneous pentylenetetrazole-induced seizure in mouse at 100 mg/kg, ip after 0.5 hrs. Set-up: dose 100 mg/kg. Format: functional, organism-based. The gist of the method: as §4
The test system of data set [15] is Mus musculus. Nature of the data set: Anticonvulsant activity against subcutaneous picrotoxin-induced seizure in mouse at 30 mg/kg, ip after 4 hrs. Format: functional, organism-based. Details: dose 30 mg/kg. The gist of the method: as §1
The test system of data set [16] is Mus musculus. Nature of the data set: Anticonvulsant activity against subcutaneous picrotoxin-induced seizure in mouse at 10 mg/kg, ip after 0.5 hrs. Format: functional, organism-based. Set-up: dose 10 mg/kg.

Calls of active or inactive are those of the source.

Regarding `Cc1cccc(C)c1NC(=O)CNCCCC(=O)N(C)C`, the outcome in data set [1] and in data set [5] was Active. The Activity result in data set [2] is “Not Active”; in data set [6], “Active”. For the same compound, the outcome in [3] and in [4] was inactive.
For `Cc1cccc(C)c1NC(=O)CNCCCC(=O)N1CCCCC1`, the outcome in data set [1] and in data set [7] was Active. In addition, the outcome in data set [8] and in data set [4] was inactive. For the same compound, the result in data set [6] and in data set [9] was Active.
`O=C1NC(=O)C(c2ccccc2)(c2ccccc2)N1` [PHENYTOIN]: the outcome in [8] and in data set [4] was inactive. The outcome in data set [10] was Active. The result in [11] and in data set [9] was Active.
For the compound `CCCCN(CCCC)C(=O)CCCNCC(=O)Nc1c(C)cccc1C`, the outcome in data set [7], in data set [12] and in [5] was Active. Also, the Activity result in [2] is “Active”; in [6], “Not Active”. Also, in data set [4], the outcome was inactive.
For the compound `CCC1(c2ccccc2)C(=O)NC(=O)NC1=O` [PHENOBARBITAL], the outcome in data set [7], in [12], in data set [13] and in data set [5] was Active. The outcome in [6] and in data set [9] was Active.
As for `CCC1(C)CC(=O)NC1=O` (centres undefined) [ETHOSUXIMIDE], the Activity result in [2] and in [6] was “Not Active” throughout. Also, the result in data set [8] and in data set [3] was inactive. The outcome in [14] was Active.
Consider `Cc1cccc(C)c1NC(=O)CCCNCC(=O)Nc1c(C)cccc1C`, for which the result in data set [7], in data set [15], in data set [16] and in [13] was Active. The Activity entry in data set [2] was “Active”; in data set [6], “Not Active”.
`Cc1cccc(C)c1NC(=O)CNCCCC(=O)N(c1ccccc1)c1ccccc1`: the result in [1], in data set [8] and in [3] was Active. Also, the Activity result is on record as “Active” in data set [2] and “Not Active” in data set [6]. For the same compound, the result in [4] was inactive.
As to `Cc1cccc(C)c1NC(=O)CNCCCC(=O)N1CCN(c2cccc(C(F)(F)F)c2)CC1`, the Activity entry in [2] and in data set [6] was “Not Active” throughout. Besides, the result in data set [3] and in [4] was inactive. In addition, the outcome in data set [12] and in [5] was Active.
`Cc1cccc(C)c1NC(=O)CNCCCC(=O)Nc1ccccc1Br`: the outcome in data set [7], in [15] and in [12] was Active. The outcome in data set [2] and in data set [6] was Active. In addition, in data set [4], the outcome was inactive.
For `Cc1cccc(C)c1NC(=O)CNCCCC(=O)O`, the result in data set [7], in data set [12] and in data set [5] was Active. The figures for the Activity result in data set [2] and in data set [6] were “Active” and “Not Active”, respectively. Also, the result in [4] was inactive.
For the compound `Cc1cccc(NC(=O)CCCNCC(=O)Nc2c(C)cccc2C)c1`, the Activity entry is “Active” in data set [2] and “Not Active” in data set [6]. Besides, the result in [3] and in data set [4] was inactive. Besides, the result in [12] and in [5] was Active.
As to `Cc1ccc(NC(=O)CCCNCC(=O)Nc2c(C)cccc2C)c(C)c1`, the result in data set [1], in data set [7], in [4] and in [5] was Active. Also, the outcome in data set [2] and in data set [6] was Active.
Take `Cc1cccc(C)c1NC(=O)CNCCCC(=O)N1CCC(C)CC1`: the result in [1] and in data set [5] was Active. Moreover, the result in data set [3] and in data set [4] was inactive. The outcome in data set [11] and in [9] was Active.
For `Cc1cccc(C)c1NC(=O)CNCCCC(=O)Nc1ccccc1`, the result in [1] and in [7] was Active. The result in [2] and in data set [6] was Active. Besides, the result in [8] and in data set [4] was inactive.
Turning to `Cc1cccc(C)c1NC(=O)CNCCCC(=O)Nc1cccc(Cl)c1C`, the result in [1], in data set [7] and in data set [5] was Active. In addition, the figures for the Activity entry in [2] and in data set [6] were “Active” and “Not Active”, respectively. Besides, the outcome in [4] was inactive.
